Publication PMC9128166 (Cancer Science, 2022)
Several values for one entry are separate records, joined by “and”; a condition that tells them apart may be missing. Equal entries are not always repeated. Entries after “also recorded” stand apart in the source; their conditions may differ.

Tests used:
[1] = cited from earlier work
[2] = Dose-limiting toxicity / MTD, 3 + 3 dose escalation and expansion; type: in vivo, Japanese patients
Summary of the method: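 Oral test compound in Japanese patients: once daily for 8 weeks, then the same dose weekly; starting dose 10 mg QD. Patients were hospitalised for the 28-day DLT period. DLTs were graded by NCI CTCAE v4.03. MTD was one level below the dose with DLT in ≥2 of 6 patients, with 3 added patients to confirm.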

[3] = system: relapsed or refractory follicular lymphoma; assay: Investigator-assessed response; type: in vivo, Japanese patients
Summary of the method: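 Investigator-assessed response by Lugano criteria in the full analysis set (all treated patients). Patients received 10 or 20 mg QD orally for 8 weeks, then the same dose QW. CT, FDG-PET or PET-CT was chosen by subtype, using the same technique as at screening. Scans ran every 8 weeks through week 24, every 12 weeks through week 96, then every 24 weeks until progression.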

[4] = system: plasma proteins associated with PI3Kδ inhibition; assay: Plasma proteomic pharmacodynamic biomarkers; type: in vivo, Japanese patients
[5] = Plasma pharmacokinetics of parsaclisib, cycle 1 day 15; type: in vivo, Japanese patients; settings: for Vd/F: Vz/F
[6] = previous studies, patients with NHL
[7] = 10 mg QD, cycle 1 day 15, n 3, mean ± SD
[8] = 20 mg QD, cycle 1 day 15, n 11, mean ± SD

In the case of `CCOc1c([C@H](C)n2nc(C)c3c(N)ncnc32)cc(Cl)c(F)c1[C@@H]1CNC(=O)C1` [parsaclisib], the “decreases in neutrophil count to grade 3 or 4” value ([1]; previous studies, patients with FL or MZL) is given as 13–14%, the ALT elevation [1, 6] is given as 13–26% and the AST elevation [1, 6] is given as 17–23%. For the same compound, the “cough (TEAE)” value ([1]; primarily Western populations) was 17–22%, the “nausea (TEAE)” value ([1]; primarily Western populations) was 14–26% and the “pyrexia (TEAE)” value ([1]; primarily Western populations) was 13–17%. The “rash (TEAE)” value ([1]; primarily Western populations) was 14–22%, the “diarrhea (TEAE)” value ([1]; prior studies, primarily Western populations) was 20–44% and the MTD ([2]; 20 mg QD for 8 weeks followed by 20 mg QW) was “not considered to have exceeded the MTD; also recorded: the criteria for MTD was not exceeded”. For the same compound, the “DLTs during dose expansion” value ([2]; 20‐mg dose level, QD schedule) was “grade 3 febrile neutropenia on day 28 and grade 4 neutropenia on day 14 (each in 1 patient); also recorded: two DLTs occurred in one patient each”, the “DLTs during the 28‐day DLT observation period” value ([2]; dose‐escalation phase, 10‐mg (n = 3) or 20‐mg (n = 3) dose level) was “No DLTs” and the “BOR, CMR/CR” value ([3]; FL (n = 9)) was 2 (22.2) n (%). For the same compound, the “BOR, NMR/SD” value ([3]; FL (n = 9)) was 0 (0.0) n (%), the “BOR, PMD/PD” value ([3]; FL (n = 9)) was 0 (0.0) n (%) and the “BOR, PMR/PR” value ([3]; FL (n = 9)) was 7 (77.8) n (%). The Objective response ([3]; FL (n = 9)) was 9 (100.0) n (%), the “BOR, Not assessed” value ([3]; FL (n = 9), no postbaseline response data available) was 0 (0.0) n (%) and the complete response ([3]; FL, 2 of 9 patients) was 22.2%. The ORR ([3]; FL, 9 of 9 patients) was 100%, the “observed PFS” value ([3]; nine responders with FL) was 1.9–17.5 months and the “parsaclisib‐responsive proteins after transition to QW dosing” value ([4]; 10 mg or 20 mg QW, weeks 12 and 24) was “reverted partially or completely to baseline expression levels”. For the same compound, the “plasma proteins significantly changed following 4 weeks or 8 weeks of QD parsaclisib dosing” value ([4]; FL and MZL (n = 11), approximately 1000 proteins analysed) was 23 plasma proteins, the Accumulation ratio [5, 7] was 1.4 ± 0.2 (1.4, 17.1) and the CLss/F [5, 7] was 1.8 ± 0.6 (1.75, 30.9) L/h. The Cmin [5, 7] was 227 ± 83.2 nM and 227 ± 83.2 (215, 36.6) nM, the Tmax ([5]; 10 mg QD, cycle 1 day 15, n 3, median (range)) was 1.0 (0.5–2.0) h and the Accumulation ratio [5, 8] was 1.2 ± 0.1 (1.2, 11.3). The CLss/F [5, 8] was 2.3 ± 0.75 (2.2, 32.9) L/h, the Cmin [5, 8] was 303 ± 155 nM and 303 ± 155 (271, 51.0) nM and the CLss/F ([5]; Total (10 and 20 mg QD), cycle 1 day 15, n 14, mean ± SD) was 2.2 ± 0.7 L/h and 2.2 ± 0.7 (2.1, 32.8) L/h. The AUC ([5]; human, plasma, oral, 10 mg) was 12.5 µM·h, the Cmax ([5]; human, plasma, oral, 10 mg) was 1440 ± 502 nM and the Tmax ([5]; human, plasma, oral, 10 mg, Tmax, 10 mg QD, cycle 1 day 15, n 3, median (range)) was 0.97 h. For the same compound, the Vd/F ([5]; human, plasma, oral, 10 mg, 10 mg QD, cycle 1 day 15, n 3, mean ± SD) was 31.3 ± 9.8 L, the half-life ([5]; human, plasma, oral, 10 mg, t½, 10 mg QD, cycle 1 day 15, n 3, mean ± SD) was 12.6 ± 4.6 h and the AUC ([5]; human, plasma, oral, 20 mg) was 20.5 µM·h. It also gave a Cmax ([5]; human, plasma, oral, 20 mg) of 2630 ± 530 nM, a Tmax ([5]; human, plasma, oral, 20 mg, Tmax, 20 mg QD, cycle 1 day 15, n 11, median (range)) of 0.55 h and a Vd/F ([5]; human, plasma, oral, 20 mg, 20 mg QD, cycle 1 day 15, n 11, mean ± SD) of 31.1 ± 10.2 L. For the same compound, the half-life ([5]; human, plasma, oral, 20 mg, t½, 20 mg QD, cycle 1 day 15, n 11, mean ± SD) was 9.8 ± 2.8 h and the half-life ([5]; human, plasma, oral, steady‐state geometric mean t½, overall, dose‐independent) was 9.9 h.
